Source: PubChem BioAssay
Beta cell apopt: blocks beta cell apoptosis. protection from apoptosis, % (no concentration beside the values). 0.8% of 300,000 active. INS-1E cytokine-induced death, ATP luminescence, 48 h; percent of positive-control rescue, neutral wells zero;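 active means Every replicate reaches about 75%, or at least half do and their mean reaches it too, limit read from the data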;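 further: higher means more ATP so stronger rescue from cytokine killing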
CSC inhib: cancer stem cell inhibition | inhibition, % at 7.5 µM | cancer stem cell-like cells viability, luminescence | 1.1% of 300,000 active | AID 2717; in the data active means inhibition above about 75%; tested in HMLE shEcad cells
TMEM16A inh: blocks the mouse calcium-activated chloride channel TMEM16A | 1.2% of 310,000 active | HEK293 TMEM16A/YFP iodide influx fluorescence, ionomycin | normalized B-score (activity score, 25-100; higher = stronger inhibition) at 10 µM;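 active means ratio plate-corrected score three or more library SD toward inhibition, starting fluorescence score within five deviations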;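 further: score derived from kinetic fluorescence span divided by baseline fluorescence per well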
MC4R ag barr: agonists of human melanocortin 4 receptor (MC4R) beta-arrestin; U2OS MC4R beta-arrestin complementation, luminescence; percent of melanotan II response, DMSO zero; activation, % at 8.9 µM; 0.98% of 360,000 active;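 active means activation above a per-plate cutoff, the mean activation of sample wells on that plate plus 3 SD, cut at about 8% in these data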
Target sequence (P32245 whole entry, looked up): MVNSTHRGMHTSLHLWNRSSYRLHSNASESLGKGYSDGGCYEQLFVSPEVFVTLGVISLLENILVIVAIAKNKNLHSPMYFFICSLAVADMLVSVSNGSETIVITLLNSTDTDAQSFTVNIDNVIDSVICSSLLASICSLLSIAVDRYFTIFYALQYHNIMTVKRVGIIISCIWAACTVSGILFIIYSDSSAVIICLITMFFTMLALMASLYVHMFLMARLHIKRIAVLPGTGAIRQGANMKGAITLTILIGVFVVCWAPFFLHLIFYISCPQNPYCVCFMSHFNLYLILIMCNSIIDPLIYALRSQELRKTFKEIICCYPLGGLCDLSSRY
MC4R antag cAMP: human MC4R antagonism in cAMP assay. P32245. MC4R-expressing cells, MTII-stimulated cAMP, LANCE TR-FRET. inhibition, % at 6.5 µM. 0.48% of 360,000 active;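 active means inhibition above its plate's cutoff, the mean of tested wells on that plate plus 3 SD, cut at about 29% in these data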
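Material – human MC4R-expressing U2OS cells · Repeats – no replicates · Detection – TR-FRET with Eu-cAMP and labeled anti-cAMP, 671 nm · Times – compound 30 min, challenge 1 h, detection 1 h · Compound – single nominal compound dose of 6.5 µM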
TMEM16A act: mouse TMEM16A channel activation, primary screen; Q8BHY3; HEK293 TMEM16A/YFP-H148Q/I152L, iodide quench fluorescence; active compounds read low; B-score at 10 µM; 0.3% of 340,000 active;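 active means fluorescence-ratio B-score plate-corrected deviation score at least 3 library SD below zero, with starting fluorescence score within 5 deviations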;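 further: channel opened by trigger with iodide after compound preincubation; score built on the fluorescence ratio of max minus min over baseline; more negative score means more quench and so TMEM16A activation or potentiation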
Of the large screens only hits and unclear results are named; the others gave an inactive call; ! = not active in a repeat. Shown are actives, neighbours in structure and some others; about 3.8% of the full set was active somewhere.

C=C(C)Cn1c2ccc(NC(=O)CCc3cccc(Cl)c3)cc2c(=O)n1C	none (no result: Beta cell apopt, CSC inhib, TMEM16A inh, TMEM16A act)
CCCS(=O)(=O)NC(=O)C1(C)CCN(C(=O)c2cccc(C)c2C)C1 (stereo unspecified)	none (no result: Beta cell apopt, CSC inhib, TMEM16A inh, TMEM16A act)
CC[N+](C)(CC)CCC(c1ccccc1)C1CCCCC1 (stereo unspecified)	Beta cell apopt 105
CC[C@]12c3[nH]c4ccc(Cl)cc4c3CCN1C(=O)[C@@H](CC(=O)NC/C=C(\C)CCC=C(C)C)C[C@@H]2C(=O)N1CCN(C(=O)C2CC2)CC1	none (no result: Beta cell apopt, CSC inhib, TMEM16A inh, TMEM16A act)
O=C(O)CCc1ccc(S(=O)(=O)N2CCOCC2)cc1	none (no result: Beta cell apopt)
N#CC1=C(S)N(c2ccccc2)C2(CCCCC2)NC1=O	TMEM16A act -5.04 (no result: CSC inhib)
C[C@@H]1CN([C@@H](C)CO)C(=O)CCCn2nncc2CO[C@H]1CN(C)C(=O)Nc1ccccc1F	none (no result: Beta cell apopt, CSC inhib, TMEM16A inh, TMEM16A act)
CC1CCCCC1NCC(=O)Nc1ccccc1-c1ccccc1 (stereo unspecified)	MC4R ag barr 9.5
Cc1nc(C2CCC3C4CCC5=CC(=O)CC[C@]5(C)C4CC[C@]23C)cs1 (stereo partly specified)	Beta cell apopt 101, CSC inhib 86 (no result: MC4R ag barr, MC4R antag cAMP, TMEM16A act)
C=CCc1cccc2cc(C(=O)N3CCOCC3)c(=O)oc12	none (no result: Beta cell apopt)
O=C(N/N=C/c1ccc(Cl)c([N+](=O)[O-])c1)c1cc(-c2ccccc2)nc2ccccc12	CSC inhib 96
O=c1c2ccccc2nc2c3ccccc3c(NCCN3CCOCC3)nn12	none (no result: MC4R ag barr, MC4R antag cAMP, TMEM16A act)
O=c1cc(N2CCCCC2)c(-c2ccccc2)nn1Cc1c(Cl)cccc1Cl	CSC inhib 104.2, TMEM16A inh 25, TMEM16A act -26
CCOC(=O)c1sc(NC(=O)c2cc(-c3ccccc3)nc3ccccc23)c(C#N)c1C	TMEM16A inh 100
CCOc1ccc(NC(=O)c2ccc(NS(=O)(=O)c3cccc4cccnc34)cc2)cc1	none (no result: Beta cell apopt, CSC inhib, TMEM16A inh)
CCC(C)[C@H](NC(=O)[C@@H]1Cc2ccccc2CN1)C(=O)Nc1ccc2c(c1)OCO2 (stereo partly specified)	none
OC1(c2cccc(C(F)(F)F)c2)CCN(c2ccc(-c3ccccc3)nn2)CC1	MC4R ag barr 9.2
C[C@@H]1CN([C@H](C)CO)C(=O)c2cc(NC(=O)Nc3ccc(C(F)(F)F)cc3)ccc2O[C@H]1CN(C)S(=O)(=O)c1ccc(Cl)cc1	CSC inhib 78 (no result: TMEM16A inh, TMEM16A act)
Cc1ccc(NC(=O)c2ccc(Cl)c(S(=O)(=O)N3CCCCC3)c2)nc1	none (no result: TMEM16A inh)
O=C(N/N=C/c1cc([N+](=O)[O-])ccc1O)c1c[nH]c2ccccc12	Beta cell apopt 78, CSC inhib inconclusive
COc1cc(C(=O)N/C(=C\c2cn(S(=O)(=O)N(C)C)c3ccccc23)C(=O)N2CCCC2)cc(OC)c1OC	none
CC(C)N1CCc2c(sc(NC(=O)c3ccc4ccccc4c3)c2C(N)=O)C1	CSC inhib 79
COc1ccc(O)c(/C=N/NC(=O)c2cccc(N3CCCC3=O)c2)c1	Beta cell apopt 94 (no result: CSC inhib)
Fc1ccc(Cn2ccc(-c3cnc(-c4ccccc4)s3)n2)cc1	TMEM16A inh 100
COc1ccc2cc3[n+](cc2c1OC)CCc1cc2c(cc1-3)OCO2	Beta cell apopt 79!
Cc1ccc(C(C#N)c2ccc3c(C(F)(F)F)cc(C(F)(F)F)nc3n2)cc1 (stereo unspecified)	CSC inhib 86.1, TMEM16A inh 100
Cc1ccc(C(=O)CSC2=C(C#N)C(c3ccco3)CC(=O)N2)c(C)c1 (stereo unspecified)	TMEM16A inh 25
Cc1ccc(S(=O)(=O)NCC(=O)NCC2COc3ccccc3O2)cc1C (stereo unspecified)	none (no result: CSC inhib, TMEM16A inh)
CCCCc1ccc(Nc2nc(CCC)cc(=O)[nH]2)cc1	CSC inhib 102
Cc1ccc(C(=O)OCn2ncc(Cl)c(Cl)c2=O)cc1	Beta cell apopt 101 (no result: CSC inhib)
CCOc1ccccc1C(=O)OCC(=O)Nc1cc(S(=O)(=O)N2CCOCC2)ccc1C	TMEM16A act -42 (no result: Beta cell apopt, CSC inhib, TMEM16A inh)
COC(=O)c1c(NC(=O)COC(=O)CNC(=O)c2cccc(OC(F)F)c2)sc(C)c1C	none (no result: Beta cell apopt, CSC inhib, TMEM16A inh, TMEM16A act)
COc1ccc(/C=N/NC(=O)c2cc(C34CC5CC(CC(C5)C3)C4)[nH]n2)cc1OC	none
CNC(=O)C(=O)NCC(c1cccs1)S(=O)(=O)c1ccc(C)cc1 (stereo unspecified)	none
CC(NC(=O)COC(=O)C1CCCCC1)c1ccccc1 (stereo unspecified)	none (no result: Beta cell apopt, CSC inhib, TMEM16A inh)
COc1cccc(OC)c1C(=O)Nc1ccccc1Sc1ccccc1	none
COc1ccc(/C=N/NC(=O)c2ccncc2)cc1OC	none
Cc1cccc(CC(=O)NCC2CCCCC2)c1	none
CC(C)c1cc(-c2cc(-c3ccccc3)on2)nc(NC2CCCC2)n1	CSC inhib 85
COc1ccc(-c2csc(NC(=O)C3CC(=O)N(c4ccc5c(c4)OCCO5)C3)n2)cc1 (stereo unspecified)	none
O=Cc1[nH]c2ccccc2c1N(C(=O)CCl)c1ccc([N+](=O)[O-])cc1	TMEM16A inh 25
O=C1N/C(=C/c2ccc(N3CCCC3)cc2)C(=O)N1c1ccccc1	MC4R ag barr 8.5
Cc1ccc(NC(N)=S)cc1C	none
COc1ccc(-c2csc(NC(=O)c3ccccc3OC)c2C(=O)O)cc1OC	none
CC(=O)Nc1ccc(S(=O)(=O)NCC(=O)N2CCN(S(=O)(=O)c3cccs3)CC2)cc1	TMEM16A act -15 (no result: CSC inhib, TMEM16A inh)
COc1ccc(-c2cc(NC=O)c3ncc(-c4cccc(OC)c4)n3c2)cc1	none (no result: Beta cell apopt, CSC inhib, TMEM16A inh, TMEM16A act)
CCCC1=C(C(=O)OCC)C(c2sccc2C)n2ncnc2N1 (stereo unspecified)	none (no result: Beta cell apopt)
COc1cc(-c2nnc(NC(=O)c3ccc(S(=O)(=O)N4CCOCC4)cc3)o2)cc(OC)c1OC	Beta cell apopt 86 (no result: MC4R ag barr, MC4R antag cAMP, TMEM16A act)
CCSc1ncc(/C=N/Nc2ccc(Cl)cc2)n1C	CSC inhib 93
O=C(OCC(=O)N1CCN(C(=O)c2ccco2)CC1)c1cncc(Br)c1	none (no result: CSC inhib, TMEM16A inh)
OC(CNCC(c1ccc(Cl)cc1Cl)c1c[nH]c2ccccc12)c1ccccc1 (stereo unspecified)	CSC inhib 104
CCn1c(SCc2nc3scc(-c4ccccc4)c3c(=O)[nH]2)nnc1-c1cccs1	TMEM16A inh 100 (no result: Beta cell apopt)
O=C(Nc1cc(-c2ccccc2)nn1C1CCCCC1)c1ccc(Cl)cc1	Beta cell apopt 97 (no result: CSC inhib, TMEM16A inh)
CCCN(CCC)CCCNC(=O)CC(C(=O)N1CCc2ccccc21)n1ccnc1 (stereo unspecified)	TMEM16A inh 25
